Screening data (PubChem)
NPY1 pot ag: NPY-Y1 receptor potentiators or agonists, primary screen, cell-based | NPY-Y1 expressing cells, potentiator/agonist activation | activation, % at 3.6 µM | actives 0.37% (n = 220,000) | AID 1304, 2008; in the data active means activation above about 33%, passing the limit was not always enough;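 further: cells stimulated with NPY at EC10 then isoproterenol at EC100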
Target sequence (P25929 whole entry, looked up): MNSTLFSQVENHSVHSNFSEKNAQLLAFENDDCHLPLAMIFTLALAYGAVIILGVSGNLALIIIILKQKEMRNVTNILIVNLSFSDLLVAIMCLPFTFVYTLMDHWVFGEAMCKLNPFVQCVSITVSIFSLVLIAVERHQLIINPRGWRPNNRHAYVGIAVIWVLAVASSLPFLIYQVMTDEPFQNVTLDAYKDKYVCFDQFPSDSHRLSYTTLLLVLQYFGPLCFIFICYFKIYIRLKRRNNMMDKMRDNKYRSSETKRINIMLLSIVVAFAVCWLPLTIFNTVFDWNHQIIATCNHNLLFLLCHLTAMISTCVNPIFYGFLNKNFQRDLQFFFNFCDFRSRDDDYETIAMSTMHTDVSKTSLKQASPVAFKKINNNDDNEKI
NPY-Y2 PAM-ag: NPY-Y2 potentiators or agonists, primary screen, cell-based | Neuropeptide Y receptor type 2 (Homo sapiens), P49146 | cells expressing NPY-Y2, potentiator/agonist read-out | actives 0.45% (n = 220,000) | activation, % at 3.6 µM; in the data active means activation above about 27%;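 further: cells stimulated with NPY near EC25 plus isoproterenol at EC100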
NPY-Y2 antag: NPY-Y2 receptor antagonists, primary screen, cell-based; Neuropeptide Y receptor type 2 (Homo sapiens), P49146; NPY-Y2 expressing cells, antagonist mode; inhibition, % at 2.7 µM; actives 0.99% (n = 140,000)
MDM2 E3 inh: MDM2-luciferase reporter signal enhancers, primary screen, MDM2 E3 ligase inhibitor project, cell-based, luminescence, 1536-well | cell-based MDM2 ubiquitination luciferase reporter, 2 h; 0 = plate control, 100 = twice control, blank-subtracted | signal enhancement, % at 5 µM | actives 0.11% (n = 210,000) | AID 1230, 2008;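 active means signal enhancement of 30% or more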;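 further: luminescence tracks abundance of the self-degrading MDM2-luciferase fusion protein; higher signal means inhibition of MDM2 E3 ligase activity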
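Assay system: mammalian cells stably expressing self-ubiquitinating, self-degrading MDM2 E3–luciferase fusion. Quantity: 2000 cells in each well. Medium: DMEM culture medium. Compound dosing: single-point 5 µM. Timing: cell settling 4 h, compound treatment 2 h, both 37 °C. Technique: luciferase luminescence. Read-out basis: percent signal gain over controls, blank-subtracted. Benchmarks: plate controls and plate blanks.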
NPY Y1 blocker: NPY-Y1 receptor antagonists, primary screen, cell-based. HEK293-CNG Y1 cells, membrane potential fluorescence; NPY at EC95, then isoproterenol. inhibition, % at 3.6 µM. actives 1% (n = 200,000);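 active means inhibition above the campaign mean inhibition of all tested compounds plus 3 SD, cut at about 20% in these data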
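System: HEK293 cells with Y1 receptor plus CNG channel / Probe or stimulus: NPY 25 nM then isoproterenol 1 µM plus Ro 20-1724 25 µM / Compound: one concentration, 3.6 µM, in 0.4% DMSO / Schedule: compound incubation 1 h at room temperature, readout 45 min post-stimulation / Measured by: membrane potential fluorescence / Read-out: % inhibition of NPY effect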
Measles CPE: compounds protecting cells from measles virus cytopathic effect, primary screen, measles RdRp inhibitor project, single point, MLSMR library, absorbance; Measles virus-infected cells, CPE protection; actives 1.5% (n = 140,000); protection (pct of control), % at 4 µM; AID 841, 2007; in the data active means protection mostly above about 24%, no sharp cut-off; inactive means mostly below about 26%
NPY1 antag conf: NPY-Y1 receptor antagonists, retest of hits, confirmation, HEK293-CNG cells, membrane potential fluorescence, triplicate; inhibition, % at 3.6 µM; actives 21% (n = 1,200); cAMP; NPY challenge against isoproterenol-raised cAMP; AID 1254, 2008; shares compounds with NPY Y1 blocker; in the data active means inhibition above about 20%
NPY-Y2 antag ct: NPY-Y2 receptor antagonists, selectivity check, confirmation, counter-screen for NPY-Y1 antagonist project, HEK293-CNG cells, membrane potential fluorescence, triplicate; shares compounds with NPY Y1 blocker; antagonism; cells given NPY, then isoproterenol; inhibition, % at 3.6 µM; actives 28% (n = 1,200)
Numbers stand for hits; 0 = inactive; - = no result shown. Sampled rows, rich in hits. Any-hit rate of the full collection: about 2.8%. Unless noted, no stated cut-off is given here; in the data, active means inhibition above about 17%; inactive means the rest.

SMILES	NPY1 pot ag	NPY-Y2 PAM-ag	NPY-Y2 antag	MDM2 E3 inh	NPY Y1 blocker	Measles CPE	NPY1 antag conf	NPY-Y2 antag ct
Cn1c(=O)[nH]c(=O)c2c1nc(N1CCCCC1)n2CC(O)CN1CCCCC1 (stereo unspecified)	0	0	0	0	0	0	-	-
CN(C)C(=O)C(=O)c1cccn1-c1cccc(Cl)c1C#N	0	0	-	0	0	-	-	-
Cc1ccc(NC(=O)C(c2ccccc2)C2CCCC2)cc1 (stereo unspecified)	0	0	0	0	24	0	0	0
O=C(N/N=C/c1cccc2nccnc12)c1ccccc1O	0	0	-	0	-	-	-	-
O=S(=O)(c1ccc(-c2ccccn2)s1)N1CCC2(CC1)OCCO2	0	0	-	0	-	-	-	-
COc1cc2[nH]c(=O)n(CCCCCC(=O)N3CC=C(c4ccccc4)CC3)c(=O)c2cc1OC	0	0	0	0	0	0	-	-
O=C(NC1CCCCC1)C(c1cccs1)N(Cc1cccs1)C(=O)c1ccco1 (stereo unspecified)	0	0	0	0	47	0	0	0
C/C(=N\Nc1nc2ccccc2s1)c1ccc(Br)s1	0	0	-	0	31	-	0	20
Cc1cc(C2=NNC(=NC3CC3)SC2)c(C)n1-c1c(C)n(C)n(-c2ccccc2)c1=O	0	0	0	0	0	0	-	-
Cc1cccc(C(=O)NCCNc2nc3cc(C)c(C)cc3cc2C)c1	0	0	-	0	45	-	29	33
CCOC(=O)CSc1nc(NCc2ccco2)c2ccccc2n1	0	0	0	0	0	0	-	-
COc1ccc(C(=O)Nc2cccc3cccnc23)cc1OC	0	0	0	0	0	0	-	-
Cc1nn(S(=O)(=O)c2cccs2)c(C)c1Sc1ccc([N+](=O)[O-])cc1	0	0	0	0	0	0	-	-
COc1cccc(OCc2nc3ncc(Br)cc3[nH]2)c1	0	0	0	0	24	0	0	0
COc1ccc(OCC(O)CNC(=O)Nc2ccc(F)cc2)cc1 (stereo unspecified)	0	0	-	0	-	-	-	-
CC(=O)c1ccc(NC(=S)N2C(C)CCCC2C)cc1 (stereo unspecified)	0	0	0	0	0	0	-	-
CC(=O)Nc1ccc2c(c1)ncn2-c1ccc(C)cc1	0	0	-	0	0	-	-	-
O=C(NCc1ccncc1)/C(=C/c1cccc([N+](=O)[O-])c1)NC(=O)c1ccccc1	0	0	-	0	-	-	-	-
COc1ccccc1C1C2=C(CC(C)(C)CC2=O)Nc2nnnn21 (stereo unspecified)	0	0	0	0	0	-	-	-
CCOCC(=O)N(CC)Cc1ccccc1	0	0	-	0	0	-	-	-
COc1ccc(OC)c(C2=Nn3c(nnc3-c3cc(OC)c(OC)c(OC)c3)SC2)c1	0	0	0	0	27.1	0	23.6	28.7
CC(C)Nc1nc(NC(C)C)nc(SCCOC(=O)Nc2ccc(Cl)cc2Cl)n1	0	0	0	0	21.4	0	0	0
CCC(C)(C)n1nnnc1C(c1ccc(C)cc1)N1CCSCC1 (stereo unspecified)	0	0	0	0	24.2	0	0	0
COc1ccc(OCC(=O)O/N=C(\N)Cc2ccc(Cl)cc2)cc1	0	0	0	0	23	0	0	0
c1ccc(-c2ccc3c(c2)c2c4n3CCN=C4CCC2)cc1	0	0	0	0	0	0	-	-
SMILES	NPY1 pot ag	NPY-Y2 PAM-ag	NPY-Y2 antag	MDM2 E3 inh	NPY Y1 blocker	Measles CPE	NPY1 antag conf	NPY-Y2 antag ct
Cc1ccc(NC(=S)NCCN(C2CCCCC2)C2CCCC2)cc1C	0	0	-	0	27.5	-	0	0
CCN(CC)CC(=O)Nc1sc(C)c(C)c1C(=O)c1ccc(C)cc1	0	0	-	0	0	-	-	-
CC(C)Oc1ccc(C(=O)Nc2cccc3cccnc23)cc1	0	0	-	0	22	-	0	24
Cc1ccc(NC(=O)Cn2nnc(-c3ccccc3-n3cnnn3)n2)c(C)c1	0	0	-	0	0	-	-	-
CN1Cc2cc(C(=O)c3cc(Cl)cc(CSc4ncccn4)c3O)cnc2NC1=O	0	0	0	0	21.2	0	0	0
COc1ccc(S(=O)(=O)NCC(c2cccnc2)N2CCN(c3ccccc3OC)CC2)cc1C (stereo unspecified)	0	0	0	0	0	0	-	-
CC(C)(C)n1nnnc1C(c1cccnc1)N(Cc1ccccc1)Cc1cccs1 (stereo unspecified)	0	0	0	-	21	0	0	0
CCNC(=O)C(=O)NCc1ccncc1	0	0	-	0	0	-	-	-
CC1CCCCN1C(=O)Cn1cc(/C=C2/C(=O)Nc3ccccc32)c2ccccc21 (stereo unspecified)	0	0	0	0	0	0	-	-
COc1cc(CNc2ccccc2Oc2cc(=O)n(C)c(=O)n2C)cc(OC)c1OC	0	0	0	0	36	0	0	0
O=C(CCCc1cccs1)Nc1nc(-c2ccc(F)cc2)cs1	0	0	0	0	25	0	0	0
CCN1C(=O)c2ccccc2S(=O)c2ccc(C(=O)N3CCCC3)cc21 (stereo unspecified)	0	0	0	0	0	0	-	-
Cc1cc2cc(C)c(NCCNC(=O)c3cccs3)nc2cc1C	0	0	-	0	56	-	43	65
O=S(=O)(Nc1nc2ccccc2nc1N1CCN(c2ccccc2F)CC1)c1ccc(Cl)cc1	0	0	0	0	0	0	-	-
CCS(=O)(=O)c1ccc2oc(SCC(=O)N3CCCCC3)nc2c1	0	0	-	0	0	-	-	-
CC12COC3(C(=O)Nc4ccc5ccccc5c4)CC1CCC32C (stereo unspecified)	0	0	-	0	22.9	-	0	24.1
Cc1ccc(NC(=O)C(Nc2ccccc2)c2ccccc2)cc1 (stereo unspecified)	0	0	0	0	0	0	-	-
Nc1ccccc1SC1CC(=O)N(Cc2ccccc2)C1=O (stereo unspecified)	0	0	-	0	0	-	-	-
CCOc1ccc(CNC(=O)c2ccc(Sc3ccc(Cl)cc3)c(NC(C)=O)c2)cc1	0	0	0	0	41	0	24	20
CCCCCCCCSc1n[nH]c(N)n1	0	0	0	0	0	0	-	-
O=C(NCc1nc2ccccc2[nH]1)C1=C[C@H](C2CC2)C[C@H](OCc2ccc(CO)cc2)O1	-	-	-	0	-	-	-	-
Cc1cc2cc(C)c(NCCNC(=O)c3cccc(F)c3)nc2cc1C	0	0	-	-	40	-	28	0
Cc1ccc(S(=O)(=O)Cn2nnnc2C(C(C)C)N2CCSCC2)cc1 (stereo unspecified)	0	0	0	0	21.2	0	0	0
